Assay results as given in publication PMC8942385 (Medicinal chemistry research : an international journal for …, 2021).
“Also recorded” adds a separate entry of the source. Like-named read-outs stand apart in the source and are kept apart here.

Assays:
[1] = Configurational stability of separated enantiomers; type: physicochemical; conditions: after chiral HPLC separation
5-HT2CR = molecular target: T1, 5-HT2CR (Homo sapiens, UniProt P28335); assay: PDSP radioligand binding, 5-HT2CR
T1 sequence (P28335 33-458): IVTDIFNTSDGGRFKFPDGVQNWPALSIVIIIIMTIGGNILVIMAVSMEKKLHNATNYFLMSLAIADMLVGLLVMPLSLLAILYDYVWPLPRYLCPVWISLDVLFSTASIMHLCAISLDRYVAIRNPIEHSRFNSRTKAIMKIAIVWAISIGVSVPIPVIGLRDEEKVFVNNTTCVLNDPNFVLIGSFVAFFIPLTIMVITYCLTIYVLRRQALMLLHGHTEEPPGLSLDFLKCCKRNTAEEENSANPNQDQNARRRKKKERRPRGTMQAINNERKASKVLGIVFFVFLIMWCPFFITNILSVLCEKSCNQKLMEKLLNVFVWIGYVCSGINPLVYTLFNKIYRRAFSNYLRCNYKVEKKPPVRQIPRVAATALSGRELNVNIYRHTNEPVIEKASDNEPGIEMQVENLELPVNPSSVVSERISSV

5-HT2BR = 5-HT2BR (Homo sapiens, UniProt P41595); assay: PDSP radioligand binding, 5-HT2BR; conditions: [3H]LSD
How it was run: (§1)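 Radioligand competition binding run by NIMH-PDSP. Radioligands: [3H]8-OH-DPAT (5-HT1AR), [3H]Ketanserin (5-HT2AR), [3H]LSD (5-HT2BR), [3H]SCH23390 (D1R, D5R), [3H]N-Methylspiperone (D2R, D3R, D4R). […] Ki given as mean ± SEM of at least 3 independent assays, each in triplicate.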

D4R = molecular target: T2, D4R (Homo sapiens, UniProt P21917); assay: PDSP radioligand binding, D4
T2 sequence (P21917 1-419): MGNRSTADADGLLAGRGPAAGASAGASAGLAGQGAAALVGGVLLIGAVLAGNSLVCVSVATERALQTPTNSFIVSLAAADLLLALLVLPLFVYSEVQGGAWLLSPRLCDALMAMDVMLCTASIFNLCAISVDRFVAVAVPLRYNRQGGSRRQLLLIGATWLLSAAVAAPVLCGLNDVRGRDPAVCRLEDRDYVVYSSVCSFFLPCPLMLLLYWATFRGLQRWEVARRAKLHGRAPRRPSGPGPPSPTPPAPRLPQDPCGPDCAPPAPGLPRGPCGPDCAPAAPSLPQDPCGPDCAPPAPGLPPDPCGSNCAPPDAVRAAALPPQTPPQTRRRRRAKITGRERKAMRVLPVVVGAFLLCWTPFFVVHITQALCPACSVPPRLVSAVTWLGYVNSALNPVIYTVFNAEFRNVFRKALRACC
How it was run: as §1

5-HT1AR [2] = molecular target: T3, 5-HT1AR (Homo sapiens, UniProt P08908); assay: PDSP radioligand binding, 5-HT1AR; conditions: [3H]8-OH-DPAT
T3 sequence (P08908 1-422): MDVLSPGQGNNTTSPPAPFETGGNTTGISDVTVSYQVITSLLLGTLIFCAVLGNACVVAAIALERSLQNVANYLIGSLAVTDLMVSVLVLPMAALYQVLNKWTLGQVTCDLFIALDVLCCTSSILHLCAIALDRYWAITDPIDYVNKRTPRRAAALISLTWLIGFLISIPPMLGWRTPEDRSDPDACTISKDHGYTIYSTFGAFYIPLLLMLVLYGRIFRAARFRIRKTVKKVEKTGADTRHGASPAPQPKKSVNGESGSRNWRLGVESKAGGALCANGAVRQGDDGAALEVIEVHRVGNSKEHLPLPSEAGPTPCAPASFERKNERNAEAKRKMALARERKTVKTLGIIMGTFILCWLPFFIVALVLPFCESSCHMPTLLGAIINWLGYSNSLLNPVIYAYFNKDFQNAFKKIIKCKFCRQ
How it was run: as §1

h5-HT7A [3] = molecular target: T4, h5-HT7A (Homo sapiens, UniProt P34969); assay: HEK-5-HT7A / cAMP functional assay; type: cell-based; conditions: agonist mode
NET = NET (Homo sapiens, UniProt P23975); assay: PDSP radioligand binding, NET; conditions: for Binding, NET: inhibition threshold class: [3H]Nisoxetine, 10 μM concentration
D1R = D1R (Homo sapiens, UniProt P21728); assay: PDSP radioligand binding, D1; conditions: for inhibition at 10 µM: read-out: Binding, D1: inhibition threshold class
How it was run: as §1

SERT [4] = molecular target: T5, SERT (Homo sapiens, UniProt P31645); assay: PDSP radioligand binding, SERT; conditions: for Binding, SERT: inhibition threshold class: [3H]Citalopram, 10 μM concentration
DAT = DAT (Homo sapiens, UniProt Q01959); assay: PDSP radioligand binding, DAT; conditions: for Binding, DAT: inhibition threshold class: [3H]WIN35428, 10 μM concentration
5-HT7R [5] = molecular target: T6, 5-HT7R (Homo sapiens, UniProt P34969); assay: GPCR Tango assay, β-arrestin recruitment; type: cell-based
D5R = D5R (Homo sapiens, UniProt P21918); assay: PDSP radioligand binding, D5; conditions: for inhibition at 10 µM: read-out: Binding, D5: inhibition threshold class
How it was run: as §1

D3R = D3R (Homo sapiens, UniProt P35462); assay: PDSP radioligand binding, D3; conditions: for Ki: Binding affinity constant Ki, D3, [3H]N-Methylspiperone
How it was run: as §1

5-HT7R [6] = molecular target: T6, 5-HT7R; assay: PDSP radioligand binding, 5-HT7R
D2R = D2R (Homo sapiens, UniProt P14416); assay: PDSP radioligand binding, D2
How it was run: as §1

5-HT2AR = 5-HT2AR (Homo sapiens, UniProt P28223); assay: PDSP radioligand binding, 5-HT2AR; conditions: [3H]Ketanserin
How it was run: as §1

h5-HT7A [7] = molecular target: T4, h5-HT7A; conditions: cited from earlier work
5-HT1AR [8] = molecular target: T3, 5-HT1AR; conditions: read-out: Binding affinity constant Ki, 5-HT1AR; cited from earlier work
5-HT7R [9] = molecular target: T6, 5-HT7R; conditions: cited from earlier work
5-HT7R [10] = molecular target: T6, 5-HT7R; conditions: read-out: Binding affinity constant Ki, 5-HT7R; Table 1; cited from earlier work
SERT [11] = molecular target: T5, SERT; conditions: 10 μM concentration; cited from earlier work
[12] = mean ± SEM, min 3 assays in triplicate
[13] = [3H]SCH23390, 10 μM concentration
[14] = Binding affinity constant Ki, 5-HT1AR

Chain of D2R (P14416 whole entry): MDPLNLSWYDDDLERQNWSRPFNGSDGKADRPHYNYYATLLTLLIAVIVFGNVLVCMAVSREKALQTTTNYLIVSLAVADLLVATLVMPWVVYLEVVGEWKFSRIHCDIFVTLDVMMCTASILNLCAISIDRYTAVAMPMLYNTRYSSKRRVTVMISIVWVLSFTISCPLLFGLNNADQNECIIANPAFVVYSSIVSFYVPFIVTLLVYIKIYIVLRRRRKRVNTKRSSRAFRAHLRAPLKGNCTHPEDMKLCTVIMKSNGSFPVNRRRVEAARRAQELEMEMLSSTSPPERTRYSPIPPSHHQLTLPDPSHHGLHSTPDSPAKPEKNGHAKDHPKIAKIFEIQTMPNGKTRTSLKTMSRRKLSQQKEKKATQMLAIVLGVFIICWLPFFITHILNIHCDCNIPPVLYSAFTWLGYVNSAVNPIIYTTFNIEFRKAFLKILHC
Chain of 5-HT2AR (P28223 whole entry): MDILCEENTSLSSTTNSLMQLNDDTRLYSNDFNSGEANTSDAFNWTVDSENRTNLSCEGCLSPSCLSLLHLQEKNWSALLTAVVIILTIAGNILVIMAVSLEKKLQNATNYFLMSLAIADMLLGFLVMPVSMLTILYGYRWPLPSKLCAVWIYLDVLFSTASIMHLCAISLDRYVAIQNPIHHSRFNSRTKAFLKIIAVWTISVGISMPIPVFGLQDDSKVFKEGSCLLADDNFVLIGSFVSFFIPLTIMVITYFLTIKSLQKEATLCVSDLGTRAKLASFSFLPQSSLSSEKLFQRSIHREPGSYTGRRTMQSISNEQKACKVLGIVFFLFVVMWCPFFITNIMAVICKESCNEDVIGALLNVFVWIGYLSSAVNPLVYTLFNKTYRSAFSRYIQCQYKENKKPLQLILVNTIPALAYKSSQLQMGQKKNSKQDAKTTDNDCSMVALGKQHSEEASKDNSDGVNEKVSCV
Chain of D5R (P21918 whole entry): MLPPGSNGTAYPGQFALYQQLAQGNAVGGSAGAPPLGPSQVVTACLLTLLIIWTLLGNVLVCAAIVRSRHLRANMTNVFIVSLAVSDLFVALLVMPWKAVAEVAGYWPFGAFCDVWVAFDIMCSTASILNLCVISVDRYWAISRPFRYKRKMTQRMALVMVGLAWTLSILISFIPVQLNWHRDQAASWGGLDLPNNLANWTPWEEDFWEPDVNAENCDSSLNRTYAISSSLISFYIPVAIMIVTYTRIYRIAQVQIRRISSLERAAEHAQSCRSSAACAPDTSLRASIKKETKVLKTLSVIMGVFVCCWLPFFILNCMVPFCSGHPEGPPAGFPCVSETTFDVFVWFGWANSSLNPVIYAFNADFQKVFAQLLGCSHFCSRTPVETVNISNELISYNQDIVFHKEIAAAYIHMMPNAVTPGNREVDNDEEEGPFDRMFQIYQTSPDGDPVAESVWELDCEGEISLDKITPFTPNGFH
Chain of D1R (P21728 whole entry): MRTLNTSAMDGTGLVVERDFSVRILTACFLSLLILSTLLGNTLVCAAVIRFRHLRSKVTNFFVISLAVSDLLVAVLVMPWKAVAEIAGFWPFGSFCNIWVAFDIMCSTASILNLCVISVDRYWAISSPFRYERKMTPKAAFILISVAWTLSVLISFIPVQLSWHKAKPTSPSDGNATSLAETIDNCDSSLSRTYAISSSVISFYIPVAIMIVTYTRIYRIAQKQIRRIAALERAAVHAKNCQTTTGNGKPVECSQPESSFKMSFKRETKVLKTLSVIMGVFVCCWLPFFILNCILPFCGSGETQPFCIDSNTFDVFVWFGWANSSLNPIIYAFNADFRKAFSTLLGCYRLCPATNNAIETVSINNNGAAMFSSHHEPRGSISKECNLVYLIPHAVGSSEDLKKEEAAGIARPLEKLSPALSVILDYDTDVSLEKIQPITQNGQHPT
T6 sequence (P34969 whole entry): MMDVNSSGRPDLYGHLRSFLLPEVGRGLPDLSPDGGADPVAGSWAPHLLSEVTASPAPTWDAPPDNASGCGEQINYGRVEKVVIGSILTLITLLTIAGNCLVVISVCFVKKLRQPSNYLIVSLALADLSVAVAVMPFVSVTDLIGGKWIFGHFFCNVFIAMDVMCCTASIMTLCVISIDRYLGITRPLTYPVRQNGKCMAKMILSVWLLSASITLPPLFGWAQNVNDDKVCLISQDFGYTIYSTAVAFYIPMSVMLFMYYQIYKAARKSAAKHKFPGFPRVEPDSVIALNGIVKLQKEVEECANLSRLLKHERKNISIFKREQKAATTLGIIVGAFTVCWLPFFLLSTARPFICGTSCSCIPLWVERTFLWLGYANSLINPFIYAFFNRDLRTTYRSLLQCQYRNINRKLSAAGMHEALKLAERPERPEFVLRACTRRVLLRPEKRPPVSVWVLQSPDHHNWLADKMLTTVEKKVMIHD
Chain of 5-HT2BR (P41595 whole entry): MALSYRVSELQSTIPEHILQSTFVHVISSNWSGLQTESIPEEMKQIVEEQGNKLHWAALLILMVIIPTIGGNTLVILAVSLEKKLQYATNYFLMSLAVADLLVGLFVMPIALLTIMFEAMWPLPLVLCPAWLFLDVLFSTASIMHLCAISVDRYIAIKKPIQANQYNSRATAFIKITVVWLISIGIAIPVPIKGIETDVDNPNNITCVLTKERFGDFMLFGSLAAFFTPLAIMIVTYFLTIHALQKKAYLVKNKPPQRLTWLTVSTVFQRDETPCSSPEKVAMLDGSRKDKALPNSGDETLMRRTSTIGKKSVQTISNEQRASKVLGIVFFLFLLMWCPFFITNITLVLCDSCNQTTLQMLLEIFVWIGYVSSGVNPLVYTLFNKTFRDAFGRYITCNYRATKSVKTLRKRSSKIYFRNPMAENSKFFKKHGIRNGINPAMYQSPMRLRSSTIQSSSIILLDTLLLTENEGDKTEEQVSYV
T4 sequence (P34969 1-445 isoform P34969-2): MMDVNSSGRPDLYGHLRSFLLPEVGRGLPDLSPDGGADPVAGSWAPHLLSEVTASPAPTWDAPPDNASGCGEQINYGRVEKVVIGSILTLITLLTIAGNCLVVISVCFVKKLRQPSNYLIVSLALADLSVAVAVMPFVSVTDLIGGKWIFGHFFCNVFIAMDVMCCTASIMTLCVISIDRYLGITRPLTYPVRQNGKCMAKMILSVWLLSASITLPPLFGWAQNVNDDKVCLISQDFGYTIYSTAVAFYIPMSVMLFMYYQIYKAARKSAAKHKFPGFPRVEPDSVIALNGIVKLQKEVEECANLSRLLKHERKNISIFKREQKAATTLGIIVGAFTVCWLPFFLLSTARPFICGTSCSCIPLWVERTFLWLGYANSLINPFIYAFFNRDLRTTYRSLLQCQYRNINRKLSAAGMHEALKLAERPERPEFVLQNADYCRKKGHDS
Chain of D3R (P35462 whole entry): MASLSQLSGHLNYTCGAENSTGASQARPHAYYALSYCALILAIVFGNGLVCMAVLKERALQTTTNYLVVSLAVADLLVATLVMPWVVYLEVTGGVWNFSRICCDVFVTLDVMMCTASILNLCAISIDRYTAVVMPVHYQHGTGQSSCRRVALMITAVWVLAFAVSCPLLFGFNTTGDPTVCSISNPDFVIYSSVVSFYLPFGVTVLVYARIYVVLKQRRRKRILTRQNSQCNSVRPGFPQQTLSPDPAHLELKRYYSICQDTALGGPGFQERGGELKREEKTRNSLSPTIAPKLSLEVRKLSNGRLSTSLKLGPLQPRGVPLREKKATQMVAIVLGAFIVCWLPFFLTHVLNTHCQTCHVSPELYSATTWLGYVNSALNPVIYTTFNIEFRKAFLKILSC
Chain of NET (P23975 whole entry): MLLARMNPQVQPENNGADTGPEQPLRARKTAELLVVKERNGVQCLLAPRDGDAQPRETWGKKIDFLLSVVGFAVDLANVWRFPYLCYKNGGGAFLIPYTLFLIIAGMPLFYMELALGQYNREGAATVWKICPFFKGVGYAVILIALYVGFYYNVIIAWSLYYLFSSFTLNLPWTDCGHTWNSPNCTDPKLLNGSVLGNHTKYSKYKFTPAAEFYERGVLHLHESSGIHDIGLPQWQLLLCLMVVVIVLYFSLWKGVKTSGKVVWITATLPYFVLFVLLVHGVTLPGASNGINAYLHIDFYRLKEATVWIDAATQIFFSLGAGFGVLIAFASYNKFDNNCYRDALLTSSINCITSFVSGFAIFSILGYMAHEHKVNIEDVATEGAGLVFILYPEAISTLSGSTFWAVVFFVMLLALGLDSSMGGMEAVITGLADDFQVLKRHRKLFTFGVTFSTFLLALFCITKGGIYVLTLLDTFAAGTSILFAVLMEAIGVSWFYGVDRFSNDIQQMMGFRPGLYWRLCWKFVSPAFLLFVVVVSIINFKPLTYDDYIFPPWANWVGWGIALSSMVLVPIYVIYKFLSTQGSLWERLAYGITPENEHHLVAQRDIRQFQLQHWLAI
Chain of DAT (Q01959 whole entry, species assumed): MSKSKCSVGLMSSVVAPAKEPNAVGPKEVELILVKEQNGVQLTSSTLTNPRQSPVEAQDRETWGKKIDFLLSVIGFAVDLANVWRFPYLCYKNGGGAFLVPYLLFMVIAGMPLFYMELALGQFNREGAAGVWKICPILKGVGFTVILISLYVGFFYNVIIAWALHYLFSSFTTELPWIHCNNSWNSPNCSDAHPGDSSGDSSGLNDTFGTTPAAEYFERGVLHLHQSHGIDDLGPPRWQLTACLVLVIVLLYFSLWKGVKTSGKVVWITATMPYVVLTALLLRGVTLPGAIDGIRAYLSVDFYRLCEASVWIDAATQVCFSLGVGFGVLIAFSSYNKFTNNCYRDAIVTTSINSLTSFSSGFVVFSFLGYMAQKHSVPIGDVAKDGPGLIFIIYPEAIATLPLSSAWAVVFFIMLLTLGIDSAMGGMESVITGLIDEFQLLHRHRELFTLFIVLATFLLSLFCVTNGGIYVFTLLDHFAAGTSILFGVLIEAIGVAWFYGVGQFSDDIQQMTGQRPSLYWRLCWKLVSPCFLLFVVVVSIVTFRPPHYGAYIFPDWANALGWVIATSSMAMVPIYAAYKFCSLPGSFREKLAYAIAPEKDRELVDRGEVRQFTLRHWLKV

CC1(CCN2CCc3ccccc3C2)Cc2cc(Cl)ccc2C1=O (single isomer, unassigned; (-)) [Compound 2a, (−)-5-chloro-2-(2-(3,4-dihydroisoquinolin-2(1H)-yl)ethyl)-2-methyl-2,3-dihydro-1H-inden-1-one]
Racemization of separated enantiomers [1]: No racemization | Binding, 5-HT2CR: inhibition threshold class (5-HT2CR; 10 μM concentration): MT (Missed threshold of 50% inhibition at 10 μM concentration) | Binding affinity constant pKi ± SEM, 5-HT2BR (5-HT2BR; [12]): 6.48 ± 0.04 | Ki (5-HT2BR; read-out: Binding affinity constant Ki, 5-HT2BR): 329 nM | Binding affinity constant pKi ± SEM, D4 (D4R; [3H]N-Methylspiperone, mean ± SEM, min 3 assays in triplicate): 6.34 ± 0.07 | Ki (D4R; read-out: Binding affinity constant Ki, D4, [3H]N-Methylspiperone): 457 nM | Binding affinity constant pKi ± SEM, 5-HT1AR (5-HT1AR [2]; [12]): 7.06±0.07 | Ki (5-HT1AR [2]; read-out: Binding affinity constant Ki, 5-HT1AR): 86.3 nM | cAMP Hill (h5-HT7A [3]): 1.3± 0.2 | cAMP pEC50 (h5-HT7A [3]): 6.9±0.3 | cAMP Emax % (h5-HT7A [3]; normalized to maximal serotonin effect): 82.8 ± 2.6% | EC50 (h5-HT7A [3]; read-out: cAMP EC50): 126 nM | Binding, NET: inhibition threshold class (NET): MT (Missed threshold of 50% inhibition at 10 μM concentration) | Binding, D1: inhibition threshold class (D1R; [13]): MT (Missed threshold of 50% inhibition at 10 μM concentration) | Binding, SERT: inhibition threshold class (SERT [4]): MT (Missed threshold of 50% inhibition at 10 μM concentration) | Binding, DAT: inhibition threshold class (DAT): MT (Missed threshold of 50% inhibition at 10 μM concentration) | β-arrestin Emax % (5-HT7R [5]; agonist mode, Tango): 78.7 ± 5.7% | β-arrestin Hill (5-HT7R [5]; agonist mode, Tango): 1.2 ± 0.1 | β-arrestin pEC50 (5-HT7R [5]; agonist mode, Tango): 8.4 ± 0.1 | EC50 (5-HT7R [5]; read-out: β-arrestin EC50, agonist mode, Tango): 3.98 nM | Times higher activity than 5-HT in the β-arrestin pathway (5-HT7R [5]; relative to 5-HT): over 31 times | Binding, D5: inhibition threshold class (D5R; [13]): MT (Missed threshold of 50% inhibition at 10 μM concentration) | Binding, D3: inhibition threshold class (D3R; 10 μM concentration): MT (Missed threshold of 50% inhibition at 10 μM concentration) | Selectivity for 5-HT7R over 5-HT1AR (5-HT7R [6]): ~72 fold | Binding affinity constant pKi ± SEM, 5-HT7R (5-HT7R [6]; Table 1, [3H]LSD, mean ± SEM, min 3 assays in triplicate): 8.94 ± 0.06 | 5-HT7 Receptor Binding pKi (5-HT7R [6]; Table 3): 8.7 ± 0.1 | Ki (5-HT7R [6]; read-out: 5-HT7 Receptor Binding Ki, Table 3): 2.4 nM | Ki (5-HT7R [6]; read-out: Binding affinity constant Ki, 5-HT7R, Table 1, [3H]LSD): 1.2 nM | Binding, D2: inhibition threshold class (D2R; 10 μM concentration): MT (Missed threshold of 50% inhibition at 10 μM concentration) | Binding affinity constant pKi ± SEM, 5-HT2AR (5-HT2AR; [12]): 6.08 ± 0.06 | Ki (5-HT2AR; read-out: Binding affinity constant Ki, 5-HT2AR): 834 nM

CC1(CCN2CCc3ccccc3C2)Cc2cc(Cl)ccc2C1=O (stereo not drawn) [Compound 2, 5-chloro-2-(2-(3,4-dihydroisoquinolin-2(1H)-yl)ethyl)-2-methyl-2,3-dihydro-1H-inden-1-one]
Ki (5-HT2CR; Binding affinity constant Ki, 5-HT2CR, [3H]Mesulergine): 1740 nM | Ki (5-HT2BR; Binding affinity constant Ki, 5-HT2BR): 174 nM | Ki (D4R; Binding affinity constant Ki, D4, [3H]N-Methylspiperone): 1220 nM | Ki (5-HT1AR [2]; [14]): 1720 nM | inhibition at 10 µM (NET; read-out: Binding, NET: inhibition threshold class): < 50% | inhibition at 10 µM (D1R): < 50% | inhibition at 10 µM (SERT [4]; read-out: Binding, SERT: inhibition threshold class): < 50% | inhibition at 10 µM (DAT; read-out: Binding, DAT: inhibition threshold class): < 50% | inhibition at 10 µM (D5R): < 50% | Ki (D3R): 185 nM | Fold higher affinity at the 5-HT7R than clozapine (5-HT7R [6]): 2 fold | Fold lower affinity at the 5-HT7R than AS 19 (5-HT7R [6]): about 4 fold | Ki (5-HT7R [6]): 2.24 nM | Ki (D2R): 1230 nM | Ki (5-HT2AR; Binding affinity constant Ki, 5-HT2AR): 904 nM

Clc1ccc(-c2n[nH]c3c2CCNCC3)cc1 [Compound 7, 3-(4-chlorophenyl)-1,4,5,6,7,8-hexahydropyrazolo[3,4-d]azepine]
cAMP Emax % (h5-HT7A [7]): 94.7% | cAMP pEC50 (h5-HT7A [7]): 5.1±0.1 | EC50 (h5-HT7A [7]; read-out: cAMP EC50): 7790 nM | Ki (5-HT1AR [8]): > 10000 nM | β-arrestin Emax % (5-HT7R [9]): 62.7% | β-arrestin pEC50 (5-HT7R [9]): 6.8±0.2

Cc1nn(C)c(C)c1-c1cccc2c1CC[C@H](N(C)C)C2 [AS-19]
Ki (5-HT7R [10]): 0.6 nM | Ki (5-HT1AR [8]): 89.7 nM

CCOC(=O)C1(CCN2CCc3ccccc3C2)Cc2cc(Cl)ccc2C1=O (stereo not drawn) [Compound 3, ethyl 5-chloro-2-(2-(3,4-dihydroisoquinolin-2(1H)-yl)ethyl)-1-oxo-2,3-dihydro-1H-indene-2-carboxylate]
Ki (5-HT2CR): 885 nM | inhibition at 10 µM (D4R; read-out: Binding, D4: inhibition threshold class): < 50% | Ki (5-HT1AR [2]; [14]): 52 nM | Binding, NET: inhibition threshold class (NET): MT (Missed threshold of 50% inhibition at 10 μM concentration) | inhibition at 10 µM (D1R): < 50% | Binding, SERT: inhibition threshold class (SERT [4]): MT (Missed threshold of 50% inhibition at 10 μM concentration) | Binding, DAT: inhibition threshold class (DAT): MT (Missed threshold of 50% inhibition at 10 μM concentration) | inhibition at 10 µM (D5R): < 50% | Ki (D3R): 134 nM | Ki (5-HT7R [6]): 3.39 nM | Ki (D2R): 747 nM

O=C1c2ccc(Cl)cc2CC1CCN1CCc2ccccc2C1 (stereo not drawn) [Compound 1c, 5-chloro-2-(2-(3,4-dihydroisoquinolin-2(1H)-yl)ethyl)-2,3-dihydro-1H-inden-1-one]
Racemization of separated enantiomers [1]: racemizes readily; also recorded: quickly reverted to the racemic mixture in a matter of hours | Binding, SERT: inhibition threshold class (SERT [11]): MT (Missed threshold of 50% inhibition at 10 μM concentration)

NCCc1c[nH]c2ccc(O)cc12 [Compound 5-HT, Serotonin, reference compound]
cAMP Hill (h5-HT7A [3]): 1.0±0.1 | β-arrestin Hill (5-HT7R [5]; agonist mode, Tango): 3.4±0.4
